pIC50: −log10 of the molar value. Calls of active or inactive are those of the source. No cut-off for these calls is given here.
Columns and labels:
Jurkat [1] = experiment: Cytotoxicity against human Jurkat cells assessed as inhibition of cell proliferation after 72 hrs by trypan blue staining assay; format: functional, cell-based
Summary of the method: (§1)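 Trypan blue exclusion count of Jurkat, U937 or K562 cells (RPMI, 10% FCS, 37 °C, 5% CO2, 10 days' culture after thawing) exposed to compound from DMSO stock; controls received equal DMSO. Proliferation expressed relative to control; mean ± SD of three determinations, Student's t-test with p<0.05 taken as significant.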

Jurkat [2] = experiment: Cytotoxicity against human Jurkat cells assessed as inhibition of cell proliferation at 50 uM after 72 hrs by trypan blue staining assay; format: functional; summary of the method: as §1
[3] = Cytotoxicity against human U937 cells assessed as inhibition of cell proliferation at 30 uM after 72 hrs by trypan blue staining assay; format: functional; settings: U-937, 72 h; summary of the method: as §1
K562 [4] = experiment: Cytotoxicity against human K562 cells assessed as inhibition of cell proliferation at 10 to 50 uM after 8 to 72 hrs by trypan blue staining assay; format: functional, cell-based; summary of the method: as §1
Jurkat [5] = experiment: Cytotoxicity against human Jurkat cells assessed as reduction in cell viability after 24 to 72 hrs by CellTiter-Glo luminescent cell viability assay; format: functional, cell-based
Summary of the method: (§2)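 Leukemia cells in RPMI/10% FCS at 37 °C, 5% CO2 treated for 24, 48 or 72 h. Equal volume of CellTiter-Glo reagent added, 10 min in the dark at RT, ATP luminescence converted to viable cell number. Normalized to untreated control (%), etoposide as positive control; mean ± SD of three determinations; IC50 from concentration-response.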

K562 [6] = experiment: Cytotoxicity against human K562 cells assessed as reduction in cell viability after 24 to 72 hrs by CellTiter-Glo luminescent cell viability assay; format: functional, cell-based; summary of the method: as §2
[7] = Cytotoxicity against human U937 cells assessed as reduction in cell viability at 10 to 50 uM after 48 hrs by CellTiter-Glo luminescent cell viability assay; format: functional, U-937; summary of the method: as §2
[8] = Cytotoxicity against human U937 cells assessed as reduction in cell viability at 10 to 50 uM after 72 hrs by CellTiter-Glo luminescent cell viability assay; format: functional, U-937; summary of the method: as §2
PBMC = experiment: Cytotoxicity against human PBMC assessed as reduction in cell viability at 10 to 50 after 24 to 72 hrs by CellTiter-Glo luminescent cell viability assay; format: cell-based
Summary of the method: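 PBMCs isolated from healthy donor buffy coats (blood diluted 1/3 in RPMI, Ficoll, 400 × g, 20 min), kept 24 h at 37 °C, 5% CO2, then treated 24–72 h. ATP read by CellTiter-Glo luminescence (10 min, dark, RT), normalized to untreated control (%); etoposide positive control; mean ± SD, n=3.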

[9] = Cytotoxicity against human U937 cells assessed as cell viability at 10 uM after 72 hrs by trypan blue staining assay; settings: U-937, 72 h
Jurkat [10] = experiment: Cytotoxicity against human Jurkat cells assessed as cell viability at 10 uM after 72 hrs by trypan blue staining assay
U-937 = experiment: Cytotoxicity against human U937 cells assessed as inhibition of cell viability at 20 uM after 72 hrs by trypan blue staining assay; format: functional, cell-based
K562 [11] = experiment: Cytotoxicity against human K562 cells assessed as inhibition of cell proliferation at 20 uM after 72 hrs by trypan blue staining assay; format: functional, cell-based; summary of the method: as §1
K562 [12] = experiment: Cytostatic effect against human K562 cells at >30 uM after 72 hrs by trypan blue staining assay; format: functional, cell-based; summary of the method: as §1
Jurkat [13] = experiment: Cytotoxicity against human Jurkat cells assessed as reduction in cell viability after 72 hrs by CellTiter-Glo luminescent cell viability assay; format: functional, cell-based; summary of the method: as §2
[14] = Cytotoxicity against human U937 cells assessed as reduction in cell viability after 72 hrs by CellTiter-Glo luminescent cell viability assay; format: functional, cell-based; settings: U-937, 72 h; summary of the method: as §2
K562 [15] = experiment: Cytotoxicity against human K562 cells assessed as reduction in cell viability after 72 hrs by CellTiter-Glo luminescent cell viability assay; format: functional, cell-based; settings: K562, 72 h; summary of the method: as §2
Jurkat [16] = experiment: Induction of apoptosis in human Jurkat cells assessed as caspase-3 cleavage at 20 uM after 48 hrs Western blotting method; format: functional, cell-based
Summary of the method: (§3)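 Jurkat cells (10⁷ per sample) treated up to 48 h, lysed on ice in hypertonic detergent buffer with protease inhibitors, cleared at 15,000 × g, 15 min, 4 °C. Separated by 10% SDS-PAGE, transferred to nitrocellulose, probed with anti-caspase 3 or anti-caspase 7 (1/1000) and HRP secondary; β-actin loading control.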

Jurkat [17] = experiment: Induction of apoptosis in human Jurkat cells assessed as caspase-7 cleavage at 20 uM after 48 hrs Western blotting method; format: functional, cell-based; summary of the method: as §3

| Structure (SMILES) | viability at 10 µM [9] | viability at 10 µM (Jurkat [10]) | other results |
| --- | --- | --- | --- |
| COc1cc(/C=C/C(=O)c2ccc3c(c2O)OCO3)cc(OC)c1OC | 64.4% | 56.1% | inhibition (Jurkat [1]): Dose-dependent effect; inhibition at 50 µM (Jurkat [2]): 70%; inhibition at 30 µM [3]: 41%; inhibition (K562 [4]): inactive; inhibition (Jurkat [5]): Dose-dependent effect; inhibition (K562 [6]): inactive; inhibition (INH) [7]: 35%; inhibition (INH) [8]: 20%; Activity (PBMC): Non-toxic |
| COc1ccccc1/C=C/C(=O)c1ccc2c(c1O)OCO2 | 55.4% | 59% | inhibition (U-937): Active; inhibition (K562 [11]): Active; Activity (K562 [12]): Active; pIC50 (Jurkat [13]): 4.86; pIC50 [14]: 4.94; pIC50 (K562 [15]): 4.37; Activity (PBMC): Non-toxic; Activity (Jurkat [16]): Active; Activity (Jurkat [17]): Active |
| COc1ccccc1C1CC(=O)c2ccc3c(c2O1)OCO3 (configuration not stated) | 74% | 83.2% |  |
| COc1ccc(-c2cc(=O)c3ccc4c(c3o2)OCO4)cc1 | 76.5% | 81.2% |  |
| COc1ccccc1-c1cc(=O)c2ccc3c(c2o1)OCO3 | 82.7% | 91.6% |  |
| COc1cc(C2CC(=O)c3ccc4c(c3O2)OCO4)cc(OC)c1OC (configuration not stated) | 68.3% | 69.7% |  |
| COc1ccc(C2CC(=O)c3ccc4c(c3O2)OCO4)cc1OC (configuration not stated) | 80.4% | 74.9% |  |
| COc1ccc(/C=C/C(=O)c2ccc3c(c2O)OCO3)cc1 | 80.9% | 80.6% |  |
| COc1ccc(-c2cc(=O)c3ccc4c(c3o2)OCO4)cc1OC | 82.5% | 87.9% |  |
| COc1cc(-c2cc(=O)c3ccc4c(c3o2)OCO4)cc(OC)c1OC | 90.5% | 76% |  |
| COc1ccc(C2CC(=O)c3ccc4c(c3O2)OCO4)cc1 (configuration not stated) | 81.7% | 88.2% |  |
| COc1ccc(/C=C/C(=O)c2ccc3c(c2O)OCO3)cc1OC | 69.3% | 77.5% |  |
